According to publication PMC3040319 (Pharmaceutical Research, 2010):
Where two headings read alike, the source gives them in different places.

What was measured:
mouse Oct1 = target: T1, mouse Oct1 (Mus musculus, UniProt O08966); experiment: Cellular accumulation of platinum in HEK-mOct1 cells; format: in vitro ADME; details: 10 μM, 1 h
T1 sequence (O08966 1-556): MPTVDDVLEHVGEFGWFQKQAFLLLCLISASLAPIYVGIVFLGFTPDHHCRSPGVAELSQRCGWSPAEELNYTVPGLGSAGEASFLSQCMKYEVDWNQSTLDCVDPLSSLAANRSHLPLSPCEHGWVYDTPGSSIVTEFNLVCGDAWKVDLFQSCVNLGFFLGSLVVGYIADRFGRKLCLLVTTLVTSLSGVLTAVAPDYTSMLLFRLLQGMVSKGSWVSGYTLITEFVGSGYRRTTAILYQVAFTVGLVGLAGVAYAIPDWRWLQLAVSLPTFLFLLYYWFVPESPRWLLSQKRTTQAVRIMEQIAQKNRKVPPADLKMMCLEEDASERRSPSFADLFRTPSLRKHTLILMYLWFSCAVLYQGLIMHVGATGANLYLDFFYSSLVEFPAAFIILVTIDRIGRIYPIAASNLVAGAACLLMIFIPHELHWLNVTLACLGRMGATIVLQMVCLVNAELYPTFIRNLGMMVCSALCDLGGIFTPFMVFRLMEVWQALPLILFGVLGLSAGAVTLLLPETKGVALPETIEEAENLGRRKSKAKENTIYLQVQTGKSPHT
In short: (§1)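 HEK293 cells stably carrying full-length mouse Oct1 cDNA in pcDNA5/FRT, selected with hygromycin B; the human OCT1 line's construct is not described. Cells grown in DMEM H21 with 10% FBS at 37°C, 5% CO2. Exposed to 10 μM test compound in serum-free medium for 1 h, then washed 3× with ice-cold PBS. Digested in 70% nitric acid at 65°C for ≥2.5 h. Pt measured by ICP-MS, normalised to BCA protein.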

HEK-MOCK cells = experiment: Cellular accumulation of platinum in HEK-MOCK cells; format: in vitro ADME, human; details: 10 μM, 1 h
In short: as §1

[1] = test system: primary mouse hepatocytes; format: in vitro ADME
Kim-1 = experiment: Renal Kim-1 mRNA by qRT-PCR in the CDPCP toxicity study; format: in vivo, mouse; details: i.v. once weekly for 3 weeks
In short: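 Same weekly ×3 tail-vein regimen with saline controls; kidneys were harvested 24 h after the last dose. Kidney RNA was extracted with Trizol and DNase I-treated, then reverse-transcribed. Taqman qRT-PCR for Kim-1 used GAPDH as internal control: 95°C 20 s, then 40 cycles of 95°C 3 s and 60°C 30 s. Results expressed as fold over saline.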

Structure (SMILES): [NH3+][Pt-2]([NH3+])([Cl])[n+]1ccccc1 (stereo not drawn) [CDPCP, cis-diammine(pyridine)chloroplatinum(II)]
- uptake of platinum (mouse Oct1; HEK-mOct1 cells): 1470 ± 66.6 pmol/mg protein/hr
- uptake of platinum, fold greater than in HEK-MOCK cells (mouse Oct1; HEK-mOct1 vs HEK-MOCK): 53 fold
- uptake of platinum (HEK-MOCK cells): 27.4 ± 7.43 pmol/mg protein/hr
- hepatocellular uptake, wild-type as fold of Oct1-/- ([1]; 10 μM, 1 hr): 2.9 fold
- hepatocellular uptake ([1]; hepatocytes from Oct1-/- mice, 10 μM, 1 hr): 87.8 ± 7.61 pmol/mg protein/hr
- hepatocellular uptake ([1]; hepatocytes from Oct1-/- mice, 10 μM, 1 hr, co-incubation with disopyramide 150 μM): 95.8 ± 17.6 pmol/mg protein/hr
- hepatocellular uptake ([1]; hepatocytes from Oct1 wild-type mice, 10 μM, 1 hr): 251 ± 94.6 pmol/mg protein/hr
- hepatocellular uptake ([1]; hepatocytes from Oct1 wild-type mice, 10 μM, 1 hr, co-incubation with disopyramide 150 μM): 55.9 ± 1.41 pmol/mg protein/hr
- fold decrease in platinum uptake by disopyramide ([1]; hepatocytes from Oct1 wild-type mice, disopyramide 150 μM): 4.5 fold
- renal mRNA levels of Kim-1, fold over saline control (Kim-1; Oct1+/+ mice): 19.3 fold
- renal mRNA levels of Kim-1, fold over saline control (Kim-1; Oct1-/- mice): 117 fold
